In ChEMBL document CHEMBL1687712, “Antiviral effects of lamivudine, emtricitabine, adefovir dipivoxil, and tenofovir disoproxil fumarate administered orally alone and in combination to woodchucks with chronic woodchuck hepatitis virus infection” (Antimicrob Agents Chemother, 2008) one finds Activity data, which are given here for 2 compounds.

Calls of active or inactive are those of the source. No cut-off for these calls is given here.

Data set [1] has as its system Marmota monax. The experiment in a line: Toxicity in Woodchuck hepatitis virus infected woodchuck assessed as increase of liver alanine aminotransferase activity at 15 mg/kg, po qd for 48 weeks. In kind it is organism-based. More on the design: dose 15 mg/kg, route oral. The conditions noted are these: in vivo, 8064 h. The essentials:
(§1)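 Woodchucks chronically infected with WHV, 5 per group, received oral drug once daily in liquid diet for 48 weeks; placebo got diet only. Serum chemistry (GGT, ALP, ALT, AST, SDH, among others) was run 2 weeks pretreatment, at week 0, every other week to week 12, then monthly to week 48. Sampling continued at 2, 4, 6, 8 and 12 weeks post-treatment.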

Data set [2] concerns Woodchuck hepatitis virus. The experiment in a line: Antiviral activity against Woodchuck hepatitis virus infected in woodchuck assessed as reduction of viral antigen level in serum at 15 mg/kg, po qd for 48 weeks (reference value: 3.8 +/- 1.3 log10 ng/ml). Type of data set: functional.
Data set [3] concerns Marmota monax. Put plainly: Toxicity in Woodchuck hepatitis virus infected woodchuck assessed as increase of liver alanine aminotransferase activity at 15 mg/kg, po qd measured on 4 to 24 weeks on 48 week study. In kind it is organism-based. Further details: dose 15 mg/kg, route oral. The conditions noted are these: in vivo. An outline of the steps: as §1
The test system of data set [4] is Woodchuck hepatitis virus. The experiment in a line: Antiviral activity against Woodchuck hepatitis virus infected in woodchuck assessed as reduction of viral antigen positive hepatocytes at 15 mg/kg, po qd measured on 36th week on 48 weeks study (reference value: 41 +/- 25 %). In kind it is functional, Hepatocyte. Further details: scale not given: the % may be the effect or the level left. An outline of the steps:
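Chronic WHV-carrier woodchucks, 5 per group, 15 mg/kg/day oral once daily for 48 weeks in liquid diet. Liver biopsies were taken at pretreatment, weeks 12, 36, 48 and week 60. Percentage of hepatocytes positive for WHcAg was given as group mean ± SD and compared with pretreatment and placebo.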

In data set [5] the test system is Woodchuck hepatitis virus. Put plainly: Antiviral activity against Woodchuck hepatitis virus infected in woodchuck assessed as absent of lobular in portal hepatitis at 15 mg/kg, po qd for 48 weeks. Type of data set: functional, organism-based. Further details: dose 15 mg/kg. The essentials:
(§2)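 Adult chronic WHV-carrier woodchucks (neonatally inoculated), 5 per group, given drug once daily by dose syringe in semisynthetic liquid diet, for 48 weeks; placebo got diet alone. Ultrasound-guided needle liver biopsies under ketamine/xylazine anesthesia at pretreatment, weeks 12, 36, 48 and 12 weeks post-withdrawal. Biopsies were formalin-fixed, paraffin-embedded and H&E stained. Portal and lobular hepatitis were graded 0 (absent) to 4 (most severe).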

Data set [6] deals with Woodchuck hepatitis virus. The experiment in a line: Antiviral activity against Woodchuck hepatitis virus infected in woodchuck assessed as frequency of hepatocytes expressing viral antigen at 15 mg/kg, po qd measured on 12th week on 48 weeks study. In kind it is functional, Hepatocyte. The essentials: (§3)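 Chronic WHV-carrier woodchucks, 5 per group, given 15 mg/kg/day orally once daily for 48 weeks in liquid diet; placebo is diet alone. Liver biopsies at pretreatment, weeks 12, 36, 48 and 12 weeks after withdrawal. Cytoplasmic WHsAg staining scored 0–4: 1 ≤1%, 2 ≤2%, 3 ≤5%, 4 ≥10% of hepatocytes.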

Data set [7] concerns Woodchuck hepatitis virus. The experiment in a line: Antiviral activity against Woodchuck hepatitis virus infected in woodchuck assessed as reduction of viral RNA level per ug of total cell DNA at 15 mg/kg, po qd measured on 12th week on 48 weeks study (reference value: 46 +/- 25 pg). In kind it is functional. An outline of the steps:
(§4)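 Chronic WHV-carrier woodchucks, 5 per group, 15 mg/kg/day oral once daily for 48 weeks in liquid diet. Needle liver biopsies were snap-frozen in liquid nitrogen and stored at −70°C. Hepatic WHV DNA replicative intermediates were quantified by Southern blot (pg/μg total cell DNA) and WHV RNA by Northern blot; group means ± SD were compared with pretreatment and placebo.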

The subject of data set [8] is Woodchuck hepatitis virus. The experiment in a line: Antiviral activity against Woodchuck hepatitis virus infected in woodchuck assessed as absent of lesion in lobular hepatitis at 15 mg/kg, po qd for 48 weeks measured on 60th week. Type of data set: functional, organism-based. More on the design: dose 15 mg/kg. An outline of the steps: as §2
The test system of data set [9] is Woodchuck hepatitis virus. Put plainly: Antiviral activity against Woodchuck hepatitis virus infected in woodchuck assessed as reduction of viral antigen level in serum at 15 mg/kg, po qd measured on 12th week on 48 weeks study (reference value: 4.3 +/- 1.5 log10 ng/ml). Type of data set: functional.
The subject of data set [10] is Woodchuck hepatitis virus. Put plainly: Antiviral activity against Woodchuck hepatitis virus infected in woodchuck assessed as absent of lesion in lobular hepatitis at 15 mg/kg, po qd measured on 12th week on 48 weeks study. In kind it is functional, organism-based. More on the design: dose 15 mg/kg. The essentials:
as §2

The subject of data set [11] is Woodchuck hepatitis virus. Put plainly: Antiviral activity against Woodchuck hepatitis virus infected in woodchuck assessed as frequency of hepatocytes expressing viral antigen at 15 mg/kg, po qd measured on 36th week on 48 weeks study. In kind it is functional, Hepatocyte. The essentials: as §3
The subject of data set [12] is Woodchuck hepatitis virus. The experiment in a line: Antiviral activity against Woodchuck hepatitis virus infected in woodchuck assessed as frequency of hepatocytes expressing viral antigen at 15 mg/kg, po qd for 48 weeks measured on 60th week. Type of data set: functional, Hepatocyte. An outline of the steps: as §3
Data set [13] relates to Woodchuck hepatitis virus. Put plainly: Antiviral activity against Woodchuck hepatitis virus infected in woodchuck assessed as reduction of viral RNA level per ug of total cell DNA at 15 mg/kg, po qd for 48 weeks measured on 60th week (reference value: 27 pg). Type of data set: functional. The essentials:
as §4

Data set [14] relates to Woodchuck hepatitis virus. The experiment in a line: Antiviral activity against Woodchuck hepatitis virus infected in woodchuck assessed as absent of lesion in portal hepatitis at 15 mg/kg, po qd measured on 12th week on 48 weeks study. In kind it is functional, organism-based. More on the design: dose 15 mg/kg. An outline of the steps: as §2
For data set [15], the system named is Woodchuck hepatitis virus. Put plainly: Antiviral activity against Woodchuck hepatitis virus infected in woodchuck assessed as absent of lesion in portal hepatitis at 15 mg/kg, po qd measured on 36th week on 48 weeks study. Type of data set: functional, organism-based. More on the design: dose 15 mg/kg. An outline of the steps: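 Chronic WHV-carrier adult woodchucks (inoculated at 3 days of age), 5 per group, dosed orally once daily for 48 weeks by dose syringe, drug in saline suspended in semisynthetic liquid diet; placebo is diet alone. Ultrasound-guided needle liver biopsies under ketamine/xylazine, formalin-fixed, H&E stained; portal and lobular hepatitis graded 0 (absent) to 4 (most severe).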

For the compound `CC(C)(C)C(=O)OCOP(=O)(COCCn1cnc2c(N)ncnc21)OCOC(=O)C(C)(C)C` [ADEFOVIR DIPIVOXIL], the Activity entry is listed as “Toxic” with Marmota monax [1]; 4.1 log10ng/ml in data set [2]; “Toxic” in the data set on Marmota monax [3]; 45% in data set [4]; 1% in [6]; 33 pg in [7]. In addition, the Activity in [9] was 4.3 log10ng/ml; in data set [11] it was 5%; in data set [12], 1%; in data set [13], 46 pg. Besides, the outcome in data set [5], in [8], in data set [10] and in data set [14] was Active.
Regarding `CC(C)OC(=O)OCOP(=O)(CO[C@H](C)Cn1cnc2c(N)ncnc21)OCOC(=O)OC(C)C.O=C(O)/C=C/C(=O)O` [TENOFOVIR DISOPROXIL FUMARATE], the Activity entry in the data set on Marmota monax [1] is “Toxic”; in [2] it was 3.6 log10ng/ml; in the data set on Marmota monax [3], “Toxic”; in data set [4], 20%; in data set [6], 0%; in data set [7], 30 pg. Further, the Activity amounted to 3.4 log10ng/ml in [9], 1% in [11], 2% in [12] and 34 pg in data set [13]. For the same compound, the outcome in [10], in [15] and in data set [14] was Active.
